The source of these data is ChEMBL document CHEMBL5715959, “Inhibition of histone methyltransferase EZH2 in Schistosoma mansoni in vitro by GSK343 reduces egg laying and decreases the expression of genes implicated in DNA replication and noncoding RNA metabolism” (2018).

In assay [1] the test system is Schistosoma mansoni. The assay is described as follows: Antischistosomal activity against juvenile Schistosoma mansoni assessed as destroyed oral sucker at 20 to 50 uM incubated for 48 hrs by scanning electron microscopy analysis. To be noted: in the assay text read “at 50 uM” for “at 20 to 50 uM”. Format: functional, organism-based. The method in brief: (§1)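 Juvenile worms recovered by perfusion, five per well in supplemented RPMI (10% FBS, antibiotics, 37°C, 5% CO2), 2 h adaptation, then exposed 48 h to compound or 0.1% DMSO. Fixed in modified Karnovsky reagent (pH 7.4), washed in cacodylate buffer, post-fixed 1 h in 1% osmium tetroxide, ethanol-dehydrated, critical-point dried, gold-sputtered and imaged by scanning electron microscopy.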

Assay [2] has as its system Schistosoma mansoni. As to the kind of experiment: Antischistosomal activity against Schistosoma mansoni assessed as death of schistosomula at 10 to 50 uM incubated for 24 to 72 hrs by propidium iodide staining based fluorescence microscope analysis. To be noted: dose 10-50 µM, time 24-72 hrs. Type of assay: functional, organism-based. The method in brief: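 Schistosomula were cultured in supplemented M169 with 10–50 μM GSK343 or 0.1% DMSO for 24, 48 and 72 h. A fresh well set was used per time point, with 2 μg/mL propidium iodide (dead) plus 0.5 μg/mL fluorescein diacetate (live) added. Parasites were read immediately by light and fluorescence microscopy; percent viable was computed against total parasites. About 3600 schistosomula per condition over four biological replicates; 70% ethanol served as positive control.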

The subject of assay [3] is Schistosoma mansoni. As to the kind of experiment: Antischistosomal activity against adult Schistosoma mansoni assessed as increased H3K4me3 level at 20 uM incubated for 48 hrs by Western blotting analysis. Format: functional, organism-based. The gist of the method:
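Fifty adult worm pairs were treated 48 h with 20 μM GSK343 or vehicle in supplemented RPMI/10% FBS, then lysed in Triton buffer. Nuclear pellets were acid-extracted overnight in 0.25 M HCl at 4°C and histones were TCA-concentrated. 10 μg went on 15% SDS-PAGE and nitrocellulose, probed with anti-H3K27me3, K9ac, K27ac or K4me3, then IRDye secondaries; infrared densitometry was normalized to anti-H3. Three biological replicates; t-test.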
On the technique in general: In western blotting, separated proteins are transferred to a membrane and probed.

The test system of assay [4] is Schistosoma mansoni. As to the kind of experiment: Cytotoxicity against adult Schistosoma mansoni assessed as reduction in ATP quantification at 20 uM incubated for 48 hrs by CellTiter-Glo Luminescent assay relative to control. Format: functional. Set-up: scale not given: the % may be the effect or the level left. The gist of the method:
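Worm pairs in supplemented RPMI (10% FBS, 37°C, 5% CO2) exposed 48 h to compound or 0.1% DMSO. ATP measured by luminescence in freshly lysed worms and expressed as % of vehicle signal; three replicate experiments, 10 pairs each, mean ± SD.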
Background: Cellular ATP, detected with luciferase, serves as a proxy for viable cell number.

The test system of assay [5] is Schistosoma mansoni. As to the kind of experiment: Antischistosomal activity against adult female Schistosoma mansoni assessed as presence of fissures in egg shell at 20 uM incubated for 24 to 48 hrs by scanning electron microscopy analysis. Type of assay: functional, organism-based. To be noted: time 24-48 hrs. The method in brief: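 Eggs released by couples kept 24 or 48 h with 20 μM GSK343 or 0.1% DMSO in supplemented RPMI were fixed in modified Karnovsky with osmium post-fix. They were dehydrated, critical-point dried, gold-coated and imaged by SEM; total egg area dimension was measured.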

Assay [6] deals with Schistosoma mansoni. As to the kind of experiment: Antischistosomal activity against female Schistosoma mansoni assessed as down-regulated p14 mRNA level at 20 uM incubated for 48 hrs by RT-qPCR analysis. Type of assay: functional, organism-based. A general note: Quantitative PCR measures a nucleic acid by following its amplification.
Assay [7] concerns Schistosoma mansoni. As to the kind of experiment: Antischistosomal activity against adult male Schistosoma mansoni assessed as lesions of tegument around tubercles at 20 uM incubated for 48 hrs by scanning electron microscopy analysis. Format: functional, organism-based. The gist of the method: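 Adult couples were taken by perfusion into supplemented RPMI, one couple per well, and adapted 2 h at 37°C, 5% CO2. They were exposed to 20 μM GSK343 or 0.1% DMSO for 24 and 48 h. Fixation used modified Karnovsky with osmium post-fix, followed by ethanol dehydration, critical-point drying, gold sputtering and scanning electron microscopy of tegument surfaces.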

Assay [8] deals with Schistosoma mansoni. As to the kind of experiment: Antischistosomal activity against Schistosoma mansoni assessed as increased caspase 3/7 activity at 20 uM incubated for 48 hrs by Caspase 3/7 reagent based luminescence assay. Format: functional. The gist of the method: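 2,000 schistosomula per well were kept in supplemented M169 with 20 μM GSK343 or 0.1% DMSO for 48 h. Medium was replaced, reporter lysis buffer added, then Caspase-Glo 3/7 reagent for 3 h in the dark with agitation before reading luminescence. The negative control lacked reagent. Three experiments, each with 20,000 schistosomula.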

The subject of assay [9] is Schistosoma mansoni. As to the kind of experiment: Antischistosomal activity against Schistosoma mansoni assessed as deterioration of tegument with blisters at 20 uM incubated for 24 hrs by scanning electron microscopy analysis. Type of assay: functional, organism-based. The gist of the method: (§2)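 Newly transformed schistosomula were held 16 h in M169 with 2% FBS, serotonin, hypoxanthine, hydrocortisone, triiodothyronine and antibiotics at 37°C, 5% CO2, at 2,000 per well. They were then exposed to 20 μM GSK343 or 0.1% DMSO for 24 and 48 h. Fixation was modified Karnovsky (pH 7.4) with 1% osmium post-fix, then ethanol dehydration, critical-point drying, gold coating and SEM. Lengths came from three experiments, each with 20 schistosomula.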

Assay [10] has as its system Schistosoma mansoni. The assay is described as follows: Antischistosomal activity against juvenile Schistosoma mansoni assessed as presence of blisters in dorsal tegument at 20 to 50 uM incubated for 48 hrs by scanning electron microscopy analysis. To be noted: dose 20-50 µM. Type of assay: functional, organism-based. The method in brief:
as §1

Assay [11] has as its system Schistosoma mansoni. The assay is described as follows: Antischistosomal activity against Schistosoma mansoni assessed as down-regulated FGFR substrate 3 mRNA level in schistosomula at 20 uM incubated for 48 hrs by RT-qPCR analysis. Type of assay: functional, organism-based. The gist of the method: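 Schistosomula (supplemented M169) or adult worms (supplemented RPMI) were treated 48 h with 20 μM GSK343 or 0.1% DMSO at 37°C, 5% CO2. qPCR normalizer genes were chosen from RNA-seq data as those with TPM >1 and a treated/control ratio of 0.9–1.1 that were not differentially expressed. Relative expression was calculated by comparative Ct; significance by t-test.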

In assay [12] the test system is Schistosoma mansoni. The assay is described as follows: Cytotoxicity against Schistosoma mansoni assessed as reduction in total ATP content at 20 uM incubated for 2 days by CellTiter-Glo Luminescent assay relative to control. To be noted: time 2 day. Also noted: scale not given: the % may be the effect or the level left. Type of assay: functional. The gist of the method:
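Newly transformed schistosomula pre-cultured 16 h in M169 with 2% FBS, serotonin, hypoxanthine, hydrocortisone, triiodothyronine and antibiotics at 37°C, 5% CO2, then 100–120 per well exposed up to 5 days to compound or 0.1% DMSO. ATP in intact larvae read by luminescence, expressed as % of vehicle; three replicate experiments, two-way ANOVA.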

Assay [13] relates to Schistosoma mansoni. As to the kind of experiment: Antischistosomal activity against Schistosoma mansoni assessed as increased H3K9ac level in schistosomula at 20 uM incubated for 48 hrs by Western blotting analysis. Format: functional, organism-based. The method in brief:
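About 10,000 schistosomula were treated 48 h with 20 μM GSK343 or vehicle, then sonicated in Triton X-100 lysis buffer with PMSF and protease inhibitors. Supernatant nuclear extract (BCA-quantified, 10 μg) was run on 15% SDS-PAGE and blotted to nitrocellulose. Blots were probed with mark-specific monoclonal antibodies, then IRDye secondaries; infrared imaging was used and signals were normalized to total H3. t-test.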

Assay [14] relates to Schistosoma mansoni. As to the kind of experiment: Antischistosomal activity against Schistosoma mansoni assessed as developmental changes at 20 uM incubated for 24 hrs by scanning electron microscopy analysis. Format: functional, organism-based. The method in brief: as §2
Assay [15] deals with Schistosoma mansoni. As to the kind of experiment: Induction of apoptosis in Schistosoma mansoni assessed as DNA fragmentation at 20 uM incubated for 72 hrs by TUNEL staining based inverted microscope analysis. Format: functional, organism-based. The gist of the method:
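Schistosomula, 2,000 per well in supplemented M169 after 16 h pre-culture, exposed 72 h to compound or DMSO, then fixed 60 min, permeabilized and TUNEL-labelled for DNA strand breaks. Mounted with DAPI counterstain and imaged by ApoTome fluorescence microscopy at 40× objective.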

SMILES strings stand for the structures. Active and inactive are the calls of the source. The calls are words filed in the database; no cut-off is given here.

For `CCCc1cc(C)[nH]c(=O)c1CNC(=O)c1cc(-c2ccnc(N3CCN(C)CC3)c2)cc2c1cnn2C(C)C`, the result in the assay on Schistosoma mansoni [1], in the assay with Schistosoma mansoni [2], in the assay with Schistosoma mansoni [3], with Schistosoma mansoni [5], in the assay with Schistosoma mansoni [6] and in the assay on Schistosoma mansoni [7] was Active. Further, the result with Schistosoma mansoni [9], with Schistosoma mansoni [10], in the assay on Schistosoma mansoni [11], with Schistosoma mansoni [13] and with Schistosoma mansoni [15] was Active. Also, the Activity is listed as 50% in the assay with Schistosoma mansoni [4] and 40% with Schistosoma mansoni [12]. The “fold change (FC)” value in the assay on Schistosoma mansoni [8] was 17. For the same molecule, the outcome with Schistosoma mansoni [14] was inactive.
